From ChEMBL document CHEMBL1759986, “Selective α-glucosidase substrates and inhibitors containing short aromatic peptidyl moieties” (Bioorg Med Chem Lett, 2011)
The source made the active and inactive calls. No cut-off for these calls is given here.

Assays:
[1] = target: T1, Pancreatic alpha-amylase (Sus scrofa) (UniProt P00690); experiment: Inhibition of pig alpha-amylase assessed as formation of p-nitrophenol
T1 sequence (whole entry): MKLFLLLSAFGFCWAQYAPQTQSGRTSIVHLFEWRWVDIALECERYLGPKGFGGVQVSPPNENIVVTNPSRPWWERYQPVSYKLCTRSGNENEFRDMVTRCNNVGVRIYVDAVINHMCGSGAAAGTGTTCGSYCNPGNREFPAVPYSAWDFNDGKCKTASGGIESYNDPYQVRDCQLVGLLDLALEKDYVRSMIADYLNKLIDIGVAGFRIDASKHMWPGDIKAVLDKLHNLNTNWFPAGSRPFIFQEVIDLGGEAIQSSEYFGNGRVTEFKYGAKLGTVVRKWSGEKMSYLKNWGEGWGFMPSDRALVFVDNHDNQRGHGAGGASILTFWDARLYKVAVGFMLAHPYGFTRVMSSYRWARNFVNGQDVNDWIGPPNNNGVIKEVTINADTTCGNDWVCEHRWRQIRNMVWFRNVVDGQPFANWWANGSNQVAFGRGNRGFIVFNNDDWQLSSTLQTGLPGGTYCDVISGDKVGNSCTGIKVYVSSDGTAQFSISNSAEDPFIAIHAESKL
Summary of the method: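 Screening used each α-amylase with an equimolar mixture of the peptidyl substrate and p-nitrophenyl-α-D-pentaoside. The read-out was the rate of p-nitrophenol formation compared with the chromogenic substrate alone. Each data point was triplicated and averaged.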

[2] = tested on: Salivary alpha-amylase (Homo sapiens); experiment: Inhibition of human salivary alpha-amylase assessed as formation of p-nitrophenol
Alpha-glucosidase = target: T2, Alpha-glucosidase (Geobacillus stearothermophilus, UniProt P94451); experiment: Competitive inhibition of Bacillus stearothermophilus alpha-glucosidase assessed as production of chromogenic p-Nitrphenol measured after 3 mins by HPLC and Michaelis-Menten equation
T2 sequence (P94451 whole entry): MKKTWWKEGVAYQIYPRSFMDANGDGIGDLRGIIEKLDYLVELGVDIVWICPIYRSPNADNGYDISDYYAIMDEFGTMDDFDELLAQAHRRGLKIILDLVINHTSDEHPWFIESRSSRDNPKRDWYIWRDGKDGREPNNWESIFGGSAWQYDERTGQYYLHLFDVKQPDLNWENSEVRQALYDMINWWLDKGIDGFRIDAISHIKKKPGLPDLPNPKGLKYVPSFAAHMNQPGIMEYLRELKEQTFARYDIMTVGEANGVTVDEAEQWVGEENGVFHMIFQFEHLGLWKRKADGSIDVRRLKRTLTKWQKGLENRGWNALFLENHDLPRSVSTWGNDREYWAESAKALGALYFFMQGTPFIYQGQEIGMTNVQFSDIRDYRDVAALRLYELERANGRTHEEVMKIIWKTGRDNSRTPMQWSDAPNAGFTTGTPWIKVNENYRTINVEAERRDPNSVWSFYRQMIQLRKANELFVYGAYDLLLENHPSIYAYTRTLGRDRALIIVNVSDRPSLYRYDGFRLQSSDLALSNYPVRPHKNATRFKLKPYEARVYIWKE
Summary of the method: (§1)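 The chromogenic substrate was p-nitrophenyl-α-D-glucopyranoside, with p-nitrophenol formation monitored. Ki was calculated from a Dixon plot. Each measurement was triplicated and averaged.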

[3] = Competitive inhibition of rice alpha-glucosidase assessed as production of chromogenic p-Nitrphenol measured after 3 mins by HPLC and Michaelis-Menten equation; design: species or system Oryza sativa; summary of the method: as §1
[4] = substrate: O=[N+]([O-])c1ccc(O[C@H]2O[C@H](CO)[C@@H](O)[C@H](O)[C@H]2O)cc1; experiment: Activity at Bacillus stearothermophilus alpha-glucosidase assessed as production of chromogenic p-Nitrphenol measured after 3 mins by HPLC and Michaelis-Menten equation; conditions: Geobacillus stearothermophilus
Summary of the method: (§2)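 Alpha-glucosidase from Bacillus stearothermophillus was incubated with the substrate. Km was obtained by Michaelis–Menten kinetics. Vmax, kcat and kcat/Km were reported alongside Km. Each value was measured in triplicate and averaged.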

[5] = substrate: CC(=O)Nc1ccc(O[C@H]2O[C@H](CO)[C@@H](O)[C@H](O)[C@H]2O)cc1; experiment: Activity at Bacillus stearothermophilus alpha-glucosidase assessed as production of chromogenic p-acetaminophenyl measured after 3 mins by HPLC Michaelis-Menten equation; conditions: Geobacillus stearothermophilus; summary of the method: as §2
[6] = substrate: NC(=O)[C@H](Cc1ccc(O)cc1)NC(=O)[C@H](Cc1c[nH]c2ccccc12)NC(=O)CCC(=O)Nc1ccc(O[C@H]2O[C@H](CO)[C@@H](O)[C@H](O)[C@H]2O)cc1; experiment: Activity at Bacillus stearothermophilus alpha-glucosidase assessed as production of chromogenic Sp-WY measured after 3 mins by HPLC Michaelis-Menten equation; conditions: Geobacillus stearothermophilus; summary of the method: as §2
[7] = substrate: O=[N+]([O-])c1ccc(O[C@H]2O[C@H](CO)[C@@H](O)[C@H](O)[C@H]2O)cc1; experiment: Ratio of Kcat to Km for Bacillus stearothermophilus alpha-glucosidase assessed as production of chromogenic p-Nitrphenol; conditions: Geobacillus stearothermophilus; summary of the method: as §2
[8] = substrate: CC(=O)Nc1ccc(O[C@H]2O[C@H](CO)[C@@H](O)[C@H](O)[C@H]2O)cc1; experiment: Ratio of Kcat to Km for Bacillus stearothermophilus alpha-glucosidase assessed as production of chromogenic p-acetaminophenyl; conditions: Geobacillus stearothermophilus; summary of the method: as §2
[9] = substrate: NC(=O)[C@H](Cc1ccc(O)cc1)NC(=O)[C@H](Cc1c[nH]c2ccccc12)NC(=O)CCC(=O)Nc1ccc(O[C@H]2O[C@H](CO)[C@@H](O)[C@H](O)[C@H]2O)cc1; experiment: Ratio of Kcat to Km for Bacillus stearothermophilus alpha-glucosidase assessed as production of chromogenic Sp-WY; conditions: Geobacillus stearothermophilus; summary of the method: as §2

## NC(=O)[C@H](Cc1c[nH]c2ccccc12)NC(=O)[C@H](Cc1ccc(O)cc1)NC(=O)CCC(=O)Nc1ccc(O[C@H]2O[C@H](CO)[C@@H](O[C@H]3O[C@H](CO)[C@@H](O[C@H]4O[C@H](CO)[C@@H](O[C@H]5O[C@H](CO)[C@@H](O[C@H]6O[C@H](CO)[C@@H](O)[C@H](O)[C@H]6O)[C@H](O)[C@H]5O)[C@H](O)[C@H]4O)[C@H](O)[C@H]3O)[C@H](O)[C@H]2O)cc1
[1]
  inhibition: inactive
[2]
  inhibition: inactive

## NC(=O)[C@H](Cc1ccc(O)cc1)NC(=O)[C@H](Cc1c[nH]c2ccccc12)NC(=O)CCC(=O)Nc1ccc(O[C@@H]2O[C@H](CO)[C@@H](O)[C@H](O)[C@H]2O)cc1
Alpha-glucosidase
  Ki: 110 µM

## NC(=O)[C@H](Cc1ccc(O)cc1)NC(=O)[C@H](Cc1ccc(O)cc1)NC(=O)CCC(=O)Nc1ccc(O[C@H]2O[C@H](CO)[C@@H](O[C@H]3O[C@H](CO)[C@@H](O[C@H]4O[C@H](CO)[C@@H](O[C@H]5O[C@H](CO)[C@@H](O[C@H]6O[C@H](CO)[C@@H](O)[C@H](O)[C@H]6O)[C@H](O)[C@H]5O)[C@H](O)[C@H]4O)[C@H](O)[C@H]3O)[C@H](O)[C@H]2O)cc1
[1]
  inhibition: inactive
[2]
  inhibition: inactive

## NC(=O)[C@H](Cc1ccc(O)cc1)NC(=O)[C@H](Cc1c[nH]c2ccccc12)NC(=O)CCC(=O)Nc1ccc(O[C@H]2O[C@H](CO)[C@@H](O[C@H]3O[C@H](CO)[C@@H](O[C@H]4O[C@H](CO)[C@@H](O[C@H]5O[C@H](CO)[C@@H](O[C@H]6O[C@H](CO)[C@@H](O)[C@H](O)[C@H]6O)[C@H](O)[C@H]5O)[C@H](O)[C@H]4O)[C@H](O)[C@H]3O)[C@H](O)[C@H]2O)cc1
[1]
  inhibition: inactive
[2]
  inhibition: inactive

## NC(=O)[C@H](Cc1ccc(O)cc1)NC(=O)[C@H](Cc1ccccc1)NC(=O)CCC(=O)Nc1ccc(O[C@H]2O[C@H](CO)[C@@H](O[C@H]3O[C@H](CO)[C@@H](O[C@H]4O[C@H](CO)[C@@H](O[C@H]5O[C@H](CO)[C@@H](O[C@H]6O[C@H](CO)[C@@H](O)[C@H](O)[C@H]6O)[C@H](O)[C@H]5O)[C@H](O)[C@H]4O)[C@H](O)[C@H]3O)[C@H](O)[C@H]2O)cc1
[1]
  inhibition: inactive
[2]
  inhibition: inactive

## C[C@H]1O[C@H](O[C@H]2[C@H](O)[C@@H](O)[C@@H](O[C@H]3[C@H](O)[C@@H](O)C(O)O[C@@H]3CO)O[C@@H]2CO)[C@H](O)[C@@H](O)[C@@H]1N[C@H]1C=C(CO)[C@@H](O)[C@H](O)[C@H]1O (stereo not given in full) [ACARBOSE]
[3]
  Ki: 4.2 µM

## NC(=O)[C@H](Cc1ccc(O)cc1)NC(=O)[C@H](Cc1c[nH]c2ccccc12)NC(=O)CCC(=O)Nc1ccc(O)cc1
Alpha-glucosidase
  Ki: 1400 µM

## NC(=O)[C@H](Cc1ccccc1)NC(=O)[C@H](Cc1ccc(O)cc1)NC(=O)CCC(=O)Nc1ccc(O[C@H]2O[C@H](CO)[C@@H](O[C@H]3O[C@H](CO)[C@@H](O[C@H]4O[C@H](CO)[C@@H](O[C@H]5O[C@H](CO)[C@@H](O[C@H]6O[C@H](CO)[C@@H](O)[C@H](O)[C@H]6O)[C@H](O)[C@H]5O)[C@H](O)[C@H]4O)[C@H](O)[C@H]3O)[C@H](O)[C@H]2O)cc1
[1]
  inhibition: inactive
[2]
  inhibition: inactive

## NC(=O)[C@H](Cc1ccccc1)NC(=O)[C@H](Cc1c[nH]c2ccccc12)NC(=O)CCC(=O)Nc1ccc(O[C@H]2O[C@H](CO)[C@@H](O[C@H]3O[C@H](CO)[C@@H](O[C@H]4O[C@H](CO)[C@@H](O[C@H]5O[C@H](CO)[C@@H](O[C@H]6O[C@H](CO)[C@@H](O)[C@H](O)[C@H]6O)[C@H](O)[C@H]5O)[C@H](O)[C@H]4O)[C@H](O)[C@H]3O)[C@H](O)[C@H]2O)cc1
[1]
  inhibition: inactive
[2]
  inhibition: inactive

## NC(=O)[C@H](Cc1c[nH]c2ccccc12)NC(=O)[C@H](Cc1c[nH]c2ccccc12)NC(=O)CCC(=O)Nc1ccc(O[C@H]2O[C@H](CO)[C@@H](O[C@H]3O[C@H](CO)[C@@H](O[C@H]4O[C@H](CO)[C@@H](O[C@H]5O[C@H](CO)[C@@H](O[C@H]6O[C@H](CO)[C@@H](O)[C@H](O)[C@H]6O)[C@H](O)[C@H]5O)[C@H](O)[C@H]4O)[C@H](O)[C@H]3O)[C@H](O)[C@H]2O)cc1
[1]
  inhibition: inactive
[2]
  inhibition: inactive

## O=[N+]([O-])c1ccc(O[C@H]2O[C@H](CO)[C@@H](O[C@H]3O[C@H](CO)[C@@H](O[C@H]4O[C@H](CO)[C@@H](O[C@H]5O[C@H](CO)[C@@H](O[C@H]6O[C@H](CO)[C@@H](O)[C@H](O)[C@H]6O)[C@H](O)[C@H]5O)[C@H](O)[C@H]4O)[C@H](O)[C@H]3O)[C@H](O)[C@H]2O)cc1
[1]
  inhibition: inactive
[2]
  inhibition: inactive

## NC(=O)[C@H](Cc1c[nH]c2ccccc12)NC(=O)[C@H](Cc1ccccc1)NC(=O)CCC(=O)Nc1ccc(O[C@H]2O[C@H](CO)[C@@H](O[C@H]3O[C@H](CO)[C@@H](O[C@H]4O[C@H](CO)[C@@H](O[C@H]5O[C@H](CO)[C@@H](O[C@H]6O[C@H](CO)[C@@H](O)[C@H](O)[C@H]6O)[C@H](O)[C@H]5O)[C@H](O)[C@H]4O)[C@H](O)[C@H]3O)[C@H](O)[C@H]2O)cc1
[1]
  inhibition: inactive
[2]
  inhibition: inactive

## NC(=O)[C@H](Cc1ccccc1)NC(=O)[C@H](Cc1ccccc1)NC(=O)CCC(=O)Nc1ccc(O[C@H]2O[C@H](CO)[C@@H](O[C@H]3O[C@H](CO)[C@@H](O[C@H]4O[C@H](CO)[C@@H](O[C@H]5O[C@H](CO)[C@@H](O[C@H]6O[C@H](CO)[C@@H](O)[C@H](O)[C@H]6O)[C@H](O)[C@H]5O)[C@H](O)[C@H]4O)[C@H](O)[C@H]3O)[C@H](O)[C@H]2O)cc1
[1]
  inhibition: inactive
[2]
  inhibition: inactive

B1: Alpha-glucosidase (Geobacillus stearothermophilus), P94451 (protein)
chain: T2 sequence (P94451 whole entry)
[4]
  Km: 1200 µM
  Vmax: 0.019 µM/s
  kcat: 9.5 s⁻¹
[5]
  Km: 1900 µM
  Vmax: 0.0015 µM/s
  kcat: 0.76 s⁻¹
[6]
  Km: 13 µM
  Vmax: 0.00025 µM/s
  kcat: 0.13 s⁻¹
[7]
  kcat/Km: 7.6 mM⁻¹ s⁻¹
[8]
  kcat/Km: 0.4 mM⁻¹ s⁻¹
[9]
  kcat/Km: 10 mM⁻¹ s⁻¹
